PglD DTNB – PglD (C. jejuni) enzyme inhibition. inhibition, % at 12.5 µM. purified PglD enzyme, DTNB colorimetric CoA detection. AID 602405. 360,000 tested, 0.098% active; in the data active = inhibition above about 16%, passing the limit was not always enough; inconclusive = no clear call, values can overlap the other calls
Statin myotox sup – suppression of simvastatin myotoxicity. C2C12 myotubes + simvastatin, ATP luminescence, 48 h; scaled: DMSO 0, geranylgeraniol control 100. rescue of ATP level, % at 7.49 µM. 330,000 tested, 0.78% active;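 active = mean ATP rescue above about 67%, or every replicate alone reaching that limit, limit read from the data, passing the limit was not always enough; inconclusive = no clear call, values can overlap the other calls; inactive = mean under the limit and some replicate under it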;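 also: myotubes were challenged with 10 µM simvastatin during compound exposure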
E-sel inducer – induces E-selectin expression in human endothelial cells. HUVEC E-selectin immunofluorescence imaging; normalized: neutral wells 0, TNF-alpha wells 100. activation, % at 7.58 µM. 260,000 tested, 0.37% active;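 active = mean E-selectin-positive cell signal at least 10% of the positive control, reached in at least 60% of replicates, without over 20% cell loss; inconclusive = no rule given, readout overlaps actives, possibly toxicity-flagged; inactive = the rest, including those meeting only one limit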
Target sequence (P16581 whole entry, looked up): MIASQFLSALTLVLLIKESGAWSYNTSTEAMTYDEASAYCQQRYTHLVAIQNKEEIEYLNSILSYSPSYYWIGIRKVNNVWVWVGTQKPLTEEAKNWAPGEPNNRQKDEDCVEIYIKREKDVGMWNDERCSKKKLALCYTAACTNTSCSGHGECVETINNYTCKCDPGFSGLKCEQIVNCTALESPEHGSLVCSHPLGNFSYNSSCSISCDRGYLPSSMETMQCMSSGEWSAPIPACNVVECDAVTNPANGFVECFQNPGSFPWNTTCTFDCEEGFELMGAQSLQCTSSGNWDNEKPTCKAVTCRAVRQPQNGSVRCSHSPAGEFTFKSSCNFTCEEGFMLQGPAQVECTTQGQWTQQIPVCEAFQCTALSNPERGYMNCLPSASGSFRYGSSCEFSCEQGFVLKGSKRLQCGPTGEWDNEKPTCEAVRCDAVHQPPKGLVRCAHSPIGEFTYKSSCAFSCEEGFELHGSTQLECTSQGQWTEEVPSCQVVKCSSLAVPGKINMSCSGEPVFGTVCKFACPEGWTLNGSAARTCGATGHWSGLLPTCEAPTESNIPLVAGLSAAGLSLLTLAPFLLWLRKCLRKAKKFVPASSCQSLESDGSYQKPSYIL
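Assay system: HUVEC primary endothelial cells. Input: 3,000 HUVEC seeded per well. Doses: one compound dose added by pin transfer. Read-out basis: % PE-positive cells. Benchmarks: TNF-alpha high, DMSO low. Detection: immunofluorescence imaging. Buffer or medium: EGM-2, gelatin.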
Xi reactivation – X-chromosome reactivation activator; XiGFP mouse fibroblasts, % GFP-positive cells imaging, 3 d; cells co-treated with 5-aza-dC sensitizer; scaled so ellipticine positive control = 100%; activation, % at 7.58 µM; AID 743238; 360,000 tested, 0.055% active;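 active = mean normalized replicate activation at least 10% and every replicate at or above 10%; inconclusive = only one of the two criteria met; inactive = mean below 10% and not all replicates reach 10%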
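Assay system – SV40-immortalized XiGFP fibroblast cells, line 68-5-11 · Buffer or medium – DMEM supplemented with 5-aza-dC as sensitizing agent · Dosing – one concentration, pinned · Benchmarks – positive control ellipticine, 6 µM final · Times – 3 days compound exposure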
DENV2 CPE – protects cells from dengue virus 2 cytopathic effect; DENV2-infected cells, cytopathic effect rescue, plate reader; CPE inhibition, % at 9.99 µM; 350,000 tested, 1.7% active; AID 651640; in the data active = CPE inhibition above about 20%, passing the limit was not always enough; inconclusive = no clear call, values can overlap the other calls; tested in BHK-21 cells
FGF22 binding-1 – shifts melting point of recombinant human FGF22. recombinant FGF22 thermal shift, SYPRO orange fluorescence; percent of sucrose octasulfate shift, DMSO zero. activity (Tm shift, normalised), % at 9.99 µM. 340,000 tested, 1.5% active. AID 651658;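 active = mean Tm shift, scaled 0 neutral to 100 positive control, at about 1.3% or above, every replicate too, limit read from the data; inconclusive = no clear call, values can overlap the other calls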
PglD inh SP – confirmation of Campylobacter jejuni PglD acetyltransferase inhibitors | AID 743156 | Purified C. jejuni PglD, DTNB absorbance 412 nm | shares compounds with PglD DTNB | inhibition, % at 20 µM | 320 tested, under 10 active;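 active = mean inhibition across replicates of at least 20% with every single replicate also at 20% or more; inconclusive = mean inhibition at least 20% but some replicate falls below 20%; inactive = mean inhibition under 20% and not all replicates reach it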;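 also: initial rate of CoA release by acetyl transfer from AcCoA to the UDP-4-amino sugar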
FGF22 binding-2 – binds human FGF22 shifting its melting temperature; recombinant FGF22 thermal shift, SYPRO orange fluorescence; thermal shift activity, °C (ΔTm) at 38 µM; shares compounds with FGF22 binding-1; 1,000 tested, 2% active;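 active = fitted rise in melting shift crosses a set limit at or below the top valid dose tested; inconclusive = flat fit at mid-level activity, or a poor quality fit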
SYPRO no-protein – shows thermal shift signal without protein, FGF22 counter-screen; 1,000 tested, 2% active; AID 743019; shares compounds with FGF22 binding-1; compound-only SYPRO orange thermal shift counter-screen, no protein; AC50, µM (series often up to 38 µM);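 active = rising signal whose fitted curve reaches the 0.54 level within the top valid dose, showing a melting point, actives reach about 13 µM in these data; inactive = the rest, including activity in the opposite direction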; also: value is where the raw curve crosses a fixed level and not half-maximal
Numbers stand for hits; . = inactive; ? = inconclusive; / = no result shown. In the library only some 3.3% were active in any assay of this set; here they are far more common.

SMILES	PglD DTNB	Statin myotox sup	E-sel inducer	Xi reactivation	DENV2 CPE	FGF22 binding-1	PglD inh SP	others
O=C(N/N=C/c1c[nH]c2ccc(Br)cc12)c1ccncc1	/	/	.	.	/	/	/
CC(C)(C)C(=O)C1=C(O)C(=O)N(Cc2ccccc2)C1c1ccccc1F (configuration not stated)	73	.	.	.	?	.	.
NC(=O)COC(=O)[C@H](Cc1ccccc1)NS(=O)(=O)c1ccc2c(c1)OCCO2	.	.	.	.	.	.	/
C[C@H](CO)N1C[C@H](C)[C@H](CN(C)C(=O)Nc2ccc(F)cc2)Oc2c(NS(C)(=O)=O)cccc2C1=O	.	.	.	.	.	.	/
O=C(COC(=O)CCc1nc2ccccc2n1-c1ccccc1)Nc1cccc(Cl)c1	28.5	.	/	/	/	/	.
CCN(CC)CC(=O)Nc1sc(C)cc1C(=O)c1ccc(C)cc1	22.1	.	.	.	.	.	.
COCC(=O)N(C)C[C@@H]1Oc2ncc(C3=CCCCC3)cc2C(=O)N([C@@H](C)CO)C[C@H]1C	.	.	.	.	.	.	/
Oc1c(CN2CCOCC2)cc(CN2CCOCC2)c(O)c1O	.	.	.	.	.	1.4	/	FGF22 binding-2=.;SYPRO no-protein=.
COCc1nc2ccccc2n1CCOc1ccccc1OC	24.3	.	.	/	/	/	.
COc1ccc(OCC(=O)Nc2ccc(Cl)cc2)cc1	/	/	/	.	.	.	/
C[C@H](O)C#Cc1ccc2c(c1)O[C@@H](CN(C)C(=O)C1CCCCC1)[C@H](C)CN([C@H](C)CO)S2(=O)=O	.	.	/	.	.	.	/
O=C(O)CC/C(=N\NC(=O)CNC(=O)/C=C/c1ccccc1)c1ccccc1	26	.	.	.	?	.	.
C[C@H](CO)N1C[C@H](C)[C@H](CN(C)C(=O)Cc2ccccc2)OCCCC[C@H](C)Oc2ccc(NS(=O)(=O)c3cn(C)cn3)cc2C1=O	.	.	.	.	.	.	/
CCOc1ccccc1NC(=S)N1CCC(c2nc3ccccc3o2)CC1	21	/	.	.	/	.	.
CCS(=O)(=O)Nc1ccc2c(c1)C(=O)N(C)[C@@H]1CC[C@H](CC(=O)N3CCN(C)CC3)O[C@@H]1CO2	.	.	.	.	.	.	/
Cc1ccc(OCCCNCCO)c(Br)c1	.	.	/	/	/	/	/
O=C(OCC(=O)N1CCCC1)c1cnc(Cl)c(Cl)c1	25.2	.	.	.	.	/	.
COC(=O)Nc1ccc(S(=O)(=O)Nc2cc(C(F)(F)F)c[nH]c2=O)cc1	30.6	.	/	.	?	.	.
COc1ccc(S(=O)(=O)N(C)C[C@H]2Oc3c(NC(=O)Nc4ccc(C(F)(F)F)cc4)cccc3C(=O)N([C@@H](C)CO)C[C@@H]2C)cc1	.	.	/	.	.	.	/
COc1ccc(NC(=O)CN(c2ccc(C(C)C)cc2)S(=O)(=O)c2c(C)noc2C)cc1OC	.	.	/	.	.	13	/	FGF22 binding-2=.;SYPRO no-protein=.
Cc1cccc(-c2ccc([C@H]3[C@H](CO)N4C(=O)CN(C(=O)c5ccccc5)C[C@@H]34)cc2)c1	/	/	.	.	.	/	/
Cc1cnccc1CN(C)Cc1cn(C)nc1-c1cccc(Cl)c1	.	.	.	.	.	.	/
CCS(=O)(=O)N1CC2(C1)[C@H](c1ccccc1)[C@@H](CO)N2Cc1ccccn1	/	/	.	.	.	.	/
COc1cc2cc(CCCOC(=O)c3ccc(C(F)(F)F)cc3)oc(=O)c2cc1OC	34.7	.	.	.	.	.	.
CN(C)C(=O)C[C@H]1C=C[C@H](NC(=O)c2ccc(F)cc2)[C@H](CO)O1	.	.	.	.	.	.	/
SMILES	PglD DTNB	Statin myotox sup	E-sel inducer	Xi reactivation	DENV2 CPE	FGF22 binding-1	PglD inh SP	others
CC1=CC(=NOC(=O)/C=C/c2ccccc2)C=C(C)C1=O	28.0	.	/	/	/	/	.
Clc1ccc(-c2noc(CN3CCCC3)n2)cc1	30.9	.	/	/	/	/	.
CN1C(=O)C(CC(=O)NC2CCCCC2)SC1=Nc1ccccc1 (configuration not stated)	53.8	/	/	.	.	.	.
CC(=O)N1C2CN(CC(F)(F)F)CC1C2c1ccc(Br)cc1 (configuration not stated)	/	/	/	.	/	/	/
CO[C@H]1CC[C@@H]2CCN(C)C(=O)CC3(CCCCC3)CN(C)C(=O)c3cccc(C#N)c3OC[C@H]1O2	.	.	/	/	.	.	/
O=C(Nc1ccc(F)cc1)N1CCCCN2[C@H](C1)[C@H](c1ccc(C3=CCCCC3)cc1)[C@@H]2CO	.	/	.	.	.	.	/
C[C@@H]1CNC(=O)[C@H](Cc2ccc(C(F)(F)F)cc2)CCn2nncc2COC1	/	/	/	.	/	/	/
Cc1cc(NC(=O)C2CCN(S(=O)(=O)c3cnc[nH]3)CC2)ccc1Br	27.7	.	/	/	/	/	.
CCN=C1Sc2nc3ccc(OCC)cc3cc2CN1CCOC	21.1	.	.	/	/	/	.
COCC(=O)N1CC2(CCN(C(C)=O)CC2)c2c([nH]c3cc(OC)ccc23)[C@H]1CO	/	/	.	.	.	.	/
COc1ccc(S(=O)(=O)N(C)C[C@@H]2Oc3ccc(NS(=O)(=O)c4ccc(Cl)cc4)cc3CC(=O)N([C@H](C)CO)C[C@@H]2C)cc1	.	.	.	.	.	.	/
O=C(O)CSc1cc(C(=O)c2ccccc2O)cn2c(=O)c3c4c(sc3nc12)CCCC4	22	/	/	.	.	.	.
Cc1cc(C)cc(N(C(C)C(=O)N2CCCC2)S(C)(=O)=O)c1 (configuration not stated)	74.6	.	.	.	.	.	.
COC(=O)NCc1cccc(CNC(=O)OC)c1	29.8	.	/	/	/	/	.
NC(=O)CC(NC(=O)c1ccc(Cl)cc1)C(=O)NCCc1ccc(S(N)(=O)=O)cc1 (configuration not stated)	23.1	.	/	.	.	.	.
COCC(=O)N1C[C@H](C)[C@H](OC)CN(C)C(=O)c2ccc(NC(=O)c3ccc(OC)cc3)cc2OC[C@@H]1C	.	.	.	.	.	.	/
NC(=O)C(c1ccc(Cl)cc1)c1ncc(C(F)(F)F)cc1Cl (configuration not stated)	/	.	/	/	/	/	/
O=C(C[C@H]1C[C@H]2c3cc(NC(=O)C4CCC4)ccc3O[C@H]2[C@@H](CO)O1)NCCN1CCCCC1	.	.	.	.	.	.	/
C[C@@H]1CN([C@@H](C)CO)C(=O)Cc2cc(NS(=O)(=O)c3ccc(F)cc3)ccc2O[C@H]1CN(C)C(=O)Nc1cccc2ccccc12	/	/	.	.	.	.	/
O=C(NCCC1=CCCCC1)c1cnsn1	42	.	/	/	/	/	.

Assay outcomes (PubChem BioAssay)
